Results taken from article PMC12376068 (Protein Science : A Publication of the Protein Society, 2025).
Bridge positions count the residues as written; N and C are the ends. Square brackets hold non-standard residues; d marks the D form. Ends that are not written are not given here. I, II: the chains in the order shown. propargylglycine(fluorescein) = propargylglycine labeled with fluorescein azide by click chemistry; PEG10 = NCCOCCOCCOCCOCCOCCOCCOCCOCCOCCOCCC(=O)O

Experiments:
[1] = molecular target: T1, human PD-L2 (hPD-L2) on CHO cells (Homo sapiens, UniProt Q9BQ51); assay: Flow cytometry binding to CHO cells expressing human PD-L2; format: cell-based; details: highest concentration tested, 1200 nM (Figure S15E)
T1 sequence (Q9BQ51 20-273): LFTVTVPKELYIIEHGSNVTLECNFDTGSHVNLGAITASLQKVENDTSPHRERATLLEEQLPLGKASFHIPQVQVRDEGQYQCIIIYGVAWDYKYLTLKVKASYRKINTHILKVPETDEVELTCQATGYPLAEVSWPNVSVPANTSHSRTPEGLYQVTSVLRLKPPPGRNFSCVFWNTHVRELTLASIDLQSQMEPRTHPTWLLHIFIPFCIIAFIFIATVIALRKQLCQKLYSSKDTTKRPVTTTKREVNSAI
Method in brief: (§1)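 CHO cells stably transfected with hPD-L2, or MDA-MB-468 cells, were grown in DMEM with 10% heat-inactivated FBS. They were lifted with trypsin-EDTA and resuspended in serum-free medium at 200,000 cells per well. Cells were incubated 1 h at 4°C in the dark with a dilution series of fluorescein-conjugated test peptide in cold 1:1 PBS:SF medium. After three cold-PBS washes, live single-cell fluorescence was read by flow cytometry (488 nm excitation).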

[2] = molecular target: mouse PD-L1 (mPD-L1) on CHO cells (Mus musculus, UniProt Q9EP73); assay: Flow cytometry binding to CHO cells expressing mouse PD-L1; format: cell-based; details: highest concentration tested, 1200 nM (Figure S15E)
Chain of mouse PD-L1 (mPD-L1) on CHO cells (Q9EP73 19-290): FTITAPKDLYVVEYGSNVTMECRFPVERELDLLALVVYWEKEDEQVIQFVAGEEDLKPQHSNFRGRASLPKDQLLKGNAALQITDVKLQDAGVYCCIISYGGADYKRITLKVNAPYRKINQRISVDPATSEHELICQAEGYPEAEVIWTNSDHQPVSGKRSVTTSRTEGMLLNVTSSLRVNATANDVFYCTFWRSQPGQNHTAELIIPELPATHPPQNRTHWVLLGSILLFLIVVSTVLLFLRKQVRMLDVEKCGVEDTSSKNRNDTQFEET

[3] = Peptide solubility and aggregation; format: physicochemical; details: all conditions tested for CD spectroscopy
Method in brief: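 Lyophilized peptide was reconstituted in phosphate buffer (15 mM pH 6.5 or 50 mM pH 4.5) containing 10–20% MeOH or TFE. Samples were vortexed and sonicated 5 min. Concentration was set by absorbance at 280 nm, using 5500 M−1 cm−1 per Trp and 1490 M−1 cm−1 per Tyr. Absorbance had to stay constant over 20 min to exclude aggregation.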

hPD-L1 = hPD-L1 (Homo sapiens, UniProt Q9NZQ7); assay: Biolayer interferometry; format: binding
Chain of hPD-L1 (Q9NZQ7 19-238 limits assumed): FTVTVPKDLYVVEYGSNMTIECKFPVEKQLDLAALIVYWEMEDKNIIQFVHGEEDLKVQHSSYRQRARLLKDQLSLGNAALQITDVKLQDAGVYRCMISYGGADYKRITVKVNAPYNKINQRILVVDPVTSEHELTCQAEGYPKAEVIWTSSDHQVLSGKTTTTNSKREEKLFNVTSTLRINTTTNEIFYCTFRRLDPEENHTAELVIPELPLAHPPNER
Method in brief: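 Extracellular-domain hPD-L1 was expressed in HEK293F cells, Ni-NTA purified and BirA-biotinylated. At 1 μg mL−1 it was loaded onto streptavidin biosensors to 1.4 nm, with PD-L1-free sensors as reference. Association ran 180 s and dissociation 900 s in assay buffer. Sensorgrams were normalized to no-peptide and globally fit to a 1:1 Langmuir model. Duplicates; means and fitting errors reported.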

[4] = molecular target: hPD-L1 on the surface of CHO cells (Homo sapiens, UniProt Q9NZQ7); assay: Flow cytometry binding to CHO hPD-L1 cells; format: cell-based; details: flow cytometry (Figure S15D)
Chain of hPD-L1 on the surface of CHO cells (Q9NZQ7 19-290): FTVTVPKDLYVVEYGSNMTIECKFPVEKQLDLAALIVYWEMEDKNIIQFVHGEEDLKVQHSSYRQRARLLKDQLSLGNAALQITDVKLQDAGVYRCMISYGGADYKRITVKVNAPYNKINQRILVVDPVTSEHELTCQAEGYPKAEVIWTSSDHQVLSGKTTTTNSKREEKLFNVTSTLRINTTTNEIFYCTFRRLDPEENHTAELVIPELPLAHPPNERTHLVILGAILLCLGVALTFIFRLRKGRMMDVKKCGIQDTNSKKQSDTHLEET

[5] = Far-UV CD thermal denaturation; format: physicochemical; details: pH 6.5, 0-90°C
Method in brief: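 Peptide was prepared in PB/MeOH 80:20 (15 mM PB pH 6.5 or 50 mM pH 4.5) at 17–70 μM, set by UV absorbance, in a 0.1 cm quartz cuvette. Far-UV spectra were taken at 190–270 nm, averaged over eight scans, with solvent blank subtracted. The ramp ran 0–90°C at 45°C per hour under nitrogen. Melts used molar ellipticity at 220 or 222 nm; first-derivative maxima gave transitions.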

[6] = cited from earlier work
PD-1/hPD-L1 interaction = PD-1/hPD-L1 interaction (Homo sapiens, UniProt Q9NZQ7); assay: PD-L1 T-cell reactivation assay; format: cell-based; details: 5 μM peptide, 6 h at 37 °C, Bio-Glo luminescence, RLU relative to vehicle
Chain of PD-1/hPD-L1 interaction (Q9NZQ7 19-290): as above

MDA-MB-468 cells = assay: Flow cytometry binding to hPD-L1-negative MDA-MB-468 cells; format: cell-based, human; details: SPAM2-fluorescein dilution series
Method in brief: as §1

[7] = molecular target: human PD‐L1 stably expressed on CHO cells (human, UniProt Q9NZQ7 19-290); assay: flow cytometry on cells
Chain of human PD‐L1 stably expressed on CHO cells (Q9NZQ7 19-290): as above

## I: MYSSTDHILNKFLILHYALNPT[PEG10]K-NH2 / II: MYSSTDHILNKFLILHYALNPT[PEG10] (amide I:24-II:C) [SPAM4]
[1]
  binding to CHO-hPD-L2 cells: no binding
[2]
  binding to CHO-mPD-L1 cells: no binding
[3]
  solubility: low solubility
hPD-L1
  koff: 0.000219 ± 4e-06 s⁻¹
  kon: 2.23e+06 ± 110000 M⁻¹ s⁻¹

## MALPIFSNTYLSHTDLKNYHILGSSSSGS [SPAM3 scrambled]
[4]
  binding of sequence-scrambled peptides to CHO-hPD-L1 cells: no significant binding

## MPIFLDHILNKFWILHYA-NH2 [SPAM]
hPD-L1
  koff: 0.049 ± 0.0009 s⁻¹
  kon: 1.41e+06 ± 30000 M⁻¹ s⁻¹
hPD-L1; K D by BLI, BLI, mean of duplicate
  Kd: 38 ± 1 nM
[5]
  temperature above which irreversible aggregation occurs in thermal denaturation: above 50 °C
[6]; ref Kamalinia et al., 2020
  serum stability (ex vivo): acceptable serum stability

## MSLANYNWSHPSRKDNIHWSLFGSSSSGS [SPAM2 scrambled]
[4]
  binding of sequence-scrambled peptides to CHO-hPD-L1 cells: no significant binding

## MWSRSDHNLNKFWILHYSANPS-NH2 [SPAM2]
PD-1/hPD-L1 interaction
  signal restored in T-cell reactivation assay: more than 50%
hPD-L1
  koff: 0.00264 ± 2e-05 s⁻¹
  kon: 8.78e+06 ± 210000 M⁻¹ s⁻¹

## MYSSTDHILNKFLILHYALNPT-NH2 [SPAM3]
hPD-L1
  koff: 0.00146 ± 1e-05 s⁻¹
  kon: 5.78e+06 ± 80000 M⁻¹ s⁻¹

## SGQYASYHCWCWRDPGRSGGSK [TPP-1, reference compound]
[6]; ref Hu et al., 2019
  serum stability: poor serum stability

## SPAM2‐fluorescein: SPAM2 with C-terminal propargylglycine labeled with fluorescein azide by click chemistry (MWSRSDHNLNKFWILHYSANPS-{propargylglycine(fluorescein)}; also: fluorescein azide attached by click chemistry)
MDA-MB-468 cells
  labeling of hPD-L1-negative cells: no concentration‐dependent labeling

B1: SPAM2‐fluorescein (peptide)
peptide: MWSRSDHNLNKFWILHYSANPS
modifications: also: fluorescein (position not given here)
[7]
  Kd: 15.3 nM

B2: fluorescein‐labeled SPAM3 (peptide)
peptide: MYSSTDHILNKFLILHYALNPT
modifications: also: fluorescein (position not given here)
[7]
  Kd: 5.15 nM
